Measured values taken from ChEMBL document CHEMBL1759862, “Tricyclic compounds containing nonenolizable cyano enones. A novel class of highly potent anti-inflammatory and cytoprotective agents” (J Med Chem, 2011).
Where “and” joins values, the source holds several entries; their conditions need not be identical. Equal values may be shown once. Calls of active or inactive are those of the source. No cut-off for these calls is given here.

Experiments:
RAW264.7 [1] = test: Inhibition of IFN-gamma induced iNOS expression in mouse RAW264.7 cells at 30 nM after 24 hrs by Western blotting; format: functional, cell-based
RAW264.7 [2] = test: Induction of HO-1 expression in mouse RAW264.7 cells at 10 nM after 6 hrs by Western blotting; format: functional, cell-based
Summary of the method: (§1)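 RAW 264.7 macrophages were exposed to compound at 10–100 nM for 6 h. HO-1 protein was detected by Western blot of total cell lysates.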

RAW264.7 [3] = test: Induction of HO-1 expression in mouse RAW264.7 cells at 300 nM after 6 hrs by Western blotting; format: functional, cell-based
Summary of the method: (§2)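 RAW cells treated with compound for 6 h (30–300 nM range); HO-1 detected in total cell lysates by Western blot.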

RAW264.7 [4] = test: Induction of HO-1 expression in mouse RAW264.7 cells at 100 nM after 6 hrs by Western blotting; format: functional, cell-based; summary of the method: as §1
RAW264.7 [5] = test: Induction of HO-1 expression in mouse RAW264.7 cells at 30 nM after 6 hrs by Western blotting; format: functional, cell-based; summary of the method: as §2
[6] = molecular target: NAD(P)H dehydrogenase [quinone] 1 (Mus musculus) (UniProt Q64669); test: Induction of NQO1 activity in mouse Hepa-1c1c7 cells after 48 hrs; format: cell-based
RAW264.7 [7] = test: Antiinflammatory activity in mouse RAW264.7 cells assessed as inhibition of IFN-gamma induced NO production after 24 hrs by Griess reaction; format: functional, cell-based
Summary of the method: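 RAW 264.7 cells exposed to serial concentrations of compound together with IFN-γ (10 ng/mL) for 24 h; NO in supernatants quantified by Griess reaction. IC50 tested over 0.1 pM to 10 μM in 10-fold steps; values averaged from two separate experiments.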

Stomach = test: Induction of HO-1 expression in CD-1 mouse stomach at 1 umol administered via gavage measured after 6 hrs by Western blotting; format: functional, tissue-based
Summary of the method: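 Male CD-1 mice, three per group, received 1 μmol of compound in DMSO by gavage. Stomachs were harvested 6 h later, and HO-1 was detected by Western blot of tissue.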

Liver [8] = test: Antitumor activity against aflatoxin B1-induced tumorigenesis in F344 rat liver assessed as reduction in tumor burden at 10 umol/kg administered via gavage relative to control; format: functional; set-up: scale not given: the % may be the effect or the level left
Summary of the method: (§3)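 Short-term rat model of liver tumorigenesis induced with aflatoxin B1. Test agent was given at 0.3 to 60 μmol/kg. Preneoplastic foci were scored in liver, and tumor burden was expressed against the AFB1-treated positive control group.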

Liver [9] = test: Induction of HO-1 expression in CD-1 mouse liver at 1 umol administered via gavage measured after 6 hrs by Western blotting; format: functional, tissue-based
Rattus norvegicus [10] = test: Toxicity in F344 rat assessed as growth rate at 0.3 to 60 umol administered via gavage; format: organism-based; settings: in vivo, po
Summary of the method: (§4)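 Tolerability was checked in rats in the aflatoxin B1 short-term hepatic tumorigenesis study, dosed at 0.3 to 60 μmol/kg. Growth rate and final body weight were compared with controls not given AFB1.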

Rattus norvegicus [11] = test: Toxicity in F344 rat assessed as effect on body weight at 0.3 to 60 umol administered via gavage; format: organism-based; settings: in vivo, po; summary of the method: as §4
Liver [12] = test: Antitumor activity against aflatoxin B1-induced tumorigenesis in F344 rat liver assessed as reduction in tumor burden at 30 umol/kg administered via gavage; format: functional, tissue-based; summary of the method: as §3
Liver [13] = test: Antitumor activity against aflatoxin B1-induced tumorigenesis in F344 rat liver assessed as reduction in tumor burden at 60 umol/kg administered via gavage; format: functional, tissue-based; summary of the method: as §3
Liver [14] = test: Antitumor activity against aflatoxin B1-induced tumorigenesis in F344 rat liver assessed as inhibition of preneoplastic foci formation administered via gavage; format: functional, tissue-based; summary of the method: as §3
[15] = Cytotoxicity against CD-1 mouse macrophages at 10 uM; format: cell-based; settings: macrophage
[16] = Antiinflammatory activity in CD-1 mouse Macrophage assessed as inhibition of IFN-gamma induced NO production after 48 hrs by Griess reaction; format: functional, cell-based
RAW264.7 [17] = test: Inhibition of IFN-gamma induced iNOS expression in mouse RAW264.7 cells at 300 nM after 24 hrs by Western blotting; format: functional, cell-based
Macrophage [18] = test: Antiinflammatory activity in CD-1 mouse Macrophage assessed as inhibition of IFN-gamma induced NO production after 48 hrs by Griess reaction in presence of glucocorticoid antagonist mifepristone; format: functional, cell-based
Macrophage [19] = test: Ratio of CDDO IC50 to compound IC50 for inhibition of IFN-gamma induced NO production in mouse macrophages; format: functional
Liver [20] = test: Antitumor activity against aflatoxin B1-induced tumorigenesis in F344 rat liver assessed as reduction in tumor burden at 0.3 umol/kg administered via gavage relative to control; format: functional; set-up: scale not given: the % may be the effect or the level left; summary of the method: as §3
RAW264.7 [21] = test: Ratio of CDDO IC50 to compound IC50 for inhibition of IFN-gamma induced NO production in mouse RAW264.7 cells; format: functional
Summary of the method: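 RAW 264.7 cells were co-treated with compound (0.1 pM to 10 μM, 10-fold dilutions) and IFN-γ 10 ng/mL for 24 h. Nitric oxide in supernatants was measured by the Griess reaction. IC50 is the mean of two separate experiments, and the ratio is taken against CDDO's IC50.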

Chain of NAD(P)H dehydrogenase [quinone] 1 (Mus musculus) (Q64669 whole entry): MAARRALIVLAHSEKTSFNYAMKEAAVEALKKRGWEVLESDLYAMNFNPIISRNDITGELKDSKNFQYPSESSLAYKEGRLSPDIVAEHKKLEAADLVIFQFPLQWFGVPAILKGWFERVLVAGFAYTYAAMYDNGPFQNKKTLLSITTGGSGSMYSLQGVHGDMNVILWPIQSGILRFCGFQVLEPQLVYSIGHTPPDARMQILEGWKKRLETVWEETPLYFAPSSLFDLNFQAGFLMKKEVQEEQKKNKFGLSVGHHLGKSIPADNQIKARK

Row | Structure (SMILES) | Activity (RAW264.7 [2]) | Activity (RAW264.7 [3]) | Activity (RAW264.7 [4]) | CD [6] | IC50 (RAW264.7 [7]; Mus musculus, RAW264.7, 24 h) | Activity (Stomach) | Activity (Liver [9]) | also measured
1 | CC1(C)C(=O)C(C#N)=C[C@]2(C)C3=CC(=O)C(C#N)=C[C@]3(C#C[Si](C)(C)C)CC[C@@H]12 (racemic) | Active | Active | Active | 3.5 nM |  |  |  | inhibition (RAW264.7 [1]): Active; Activity (RAW264.7 [5]): Active
2 | CC1(C)CC[C@]2(C(=O)n3ccnc3)CC[C@]3(C)[C@H](C(=O)C=C4[C@@]5(C)C=C(C#N)C(=O)C(C)(C)[C@@H]5CC[C@]43C)[C@@H]2C1 |  |  |  | 3.3 nM | 1 nM | Active | Active | Activity (Liver [8]): 99%; Activity (Rattus norvegicus [10]): Non-toxic; Activity (Rattus norvegicus [11]): Non-toxic
3 | C#C[C@]12C=C(C#N)C(=O)C=C1[C@@]1(C)C=C(C#N)C(=O)C(C)(C)[C@@H]1CC2 (racemic) [listing 1 of 2 here] | Active | Active | Active | 0.9 nM |  | Active |  | inhibition (RAW264.7 [1]): Active; Activity (RAW264.7 [5]): Active; Activity (Liver [12]): Active; Activity (Liver [13]): Active; inhibition (Liver [14]): Dose-dependent effect
4 | CC1(C)CC[C@]2(C(=O)O)CC[C@]3(C)[C@H](C(=O)C=C4[C@@]5(C)C=C(C#N)C(=O)C(C)(C)[C@@H]5CC[C@]43C)[C@@H]2C1 [BARDOXOLONE] |  |  |  | 2.3 nM | 17 nM | inactive | inactive | Activity [15]: Non-toxic; IC50 ([16]; macrophage): 4.3 nM and 0.5 nM
5 | CC1(C)C(=O)C(C#N)=C[C@@]2(C)C3=CC(=O)C(C#N)=C[C@@]3(C#C[Si](C)(C)C)CC[C@H]12 | Active |  | Active | 2.3 nM | 2 nM |  |  | 
6 | CC1(C)C(=O)C(C#N)=C[C@]2(C)C3=CC(=O)C(C#N)=C[C@]3(C)CC[C@@H]12 (racemic) |  | Active |  | 18 nM |  |  | Active | inhibition (RAW264.7 [17]): Active; inhibition (Macrophage [18]): Active
7 | C#C[C@@]12C=C(C#N)C(=O)C=C1[C@]1(C)C=C(C#N)C(=O)C(C)(C)[C@H]1CC2 | Active |  | Active | 0.9 nM | 1 nM |  |  | 
8 | C#C[C@]12C=C(C#N)C(=O)C=C1[C@@]1(C)C=C(C#N)C(=O)C(C)(C)[C@@H]1CC2 (racemic) [listing 2 of 2 here] |  |  |  |  |  |  |  | IC50 (RAW264.7 [7]; raw264.7): 1 nM; Ratio (Macrophage [19]): 80; Activity (Liver [20]): 90%; Activity (Liver [8]): 99%; Ratio (RAW264.7 [21]): 20; IC50 ([16]; Mus musculus, CD-1, Macrophage, 48 h): 0.056 nM; Activity (Rattus norvegicus [10]): Non-toxic; Activity (Rattus norvegicus [11]): Non-toxic
